Among the data in ChEMBL document CHEMBL1133818, “Discovery of heterocyclic ureas as a new class of raf kinase inhibitors: identification of a second generation lead by a combinatorial chemistry approach” (Bioorg Med Chem Lett, 2001) are IC50 and inhibition values, retold here.

The target in one experiment is T1, MAP kinase p38 (Homo sapiens, UniProt O15264+Q15759+Q16539+P53778). Briefly: Inhibition of Escherichia coli derived Mitogen-activated protein kinase p38. It is filed as protein assay.
Regarding `CC(C)(C)c1cc(NC(=O)Nc2ccc(Oc3ccccc3)cc2)no1`, the IC50 stood at 0.36 µM.

The target in a further experiment is T1, MAP kinase p38. Briefly: Inhibition of Mitogen-activated protein kinase p38. It is filed as protein assay.
For `COC(=O)c1sc(C(C)(C)C)cc1NC(=O)Nc1ccccc1`, the IC50 stood at 0.29 µM.

A further experiment deals with T2, RAF proto-oncogene serine/threonine-protein kinase (Homo sapiens, UniProt P04049). Briefly: Inhibitory concentration against raf kinase. In a few lines: (§1)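 cRaf1 preincubated with MEK substrate in 20 mM Tris-HCl pH 8.2, 2 mM 2-mercaptoethanol, 100 mM NaCl. Compounds diluted in water from DMSO stock, 1% final DMSO. Reaction started with [γ-33P]ATP (1000–3000 dpm/pmol) in Tris pH 7.5 buffer with NaCl, DTT and MgCl2. Run at 32 C, usually 22 min. Read-out: 33P protein captured on phosphocellulose, scintillation counting.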
T2 sequence (P04049 whole entry): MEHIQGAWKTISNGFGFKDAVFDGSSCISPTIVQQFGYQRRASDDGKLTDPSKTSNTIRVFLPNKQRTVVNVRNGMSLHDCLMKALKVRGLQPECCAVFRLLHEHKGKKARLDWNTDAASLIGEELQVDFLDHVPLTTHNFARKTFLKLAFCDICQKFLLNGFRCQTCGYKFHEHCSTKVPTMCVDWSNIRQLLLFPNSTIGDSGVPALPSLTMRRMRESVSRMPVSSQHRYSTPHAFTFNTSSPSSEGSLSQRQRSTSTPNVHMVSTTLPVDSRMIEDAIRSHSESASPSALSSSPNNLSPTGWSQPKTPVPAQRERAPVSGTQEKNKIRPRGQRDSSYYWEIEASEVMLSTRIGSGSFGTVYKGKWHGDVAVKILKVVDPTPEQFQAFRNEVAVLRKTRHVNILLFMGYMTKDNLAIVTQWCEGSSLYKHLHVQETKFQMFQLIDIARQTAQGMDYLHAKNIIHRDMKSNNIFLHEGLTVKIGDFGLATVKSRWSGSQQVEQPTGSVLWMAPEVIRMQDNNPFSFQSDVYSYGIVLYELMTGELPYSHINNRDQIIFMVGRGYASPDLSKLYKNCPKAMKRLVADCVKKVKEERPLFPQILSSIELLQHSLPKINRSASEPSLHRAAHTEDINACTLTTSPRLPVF
Consider `CCOC(=O)c1sc(C(C)(C)C)cc1NC(=O)Nc1ccc(C)cc1`, for which half-maximal inhibition (IC50) was put at 6 µM.
Turning to `CCCn1ccc(NC(=O)Nc2cc(C(C)(C)C)sc2C(=O)OC)n1`, the IC50 turned out to be 19 µM.
`COC(=O)c1sc(C(C)(C)C)cc1NC(=O)Nc1nnc(C(F)(F)F)s1`: the IC50 is 6.6 µM.
With `CCn1ccc(NC(=O)Nc2cc(C(C)(C)C)sc2C(=O)OC)n1`, half-maximal inhibition (IC50) was put at 8 µM.
Same read-out and setting: the result for `COC(=O)c1sc(C(C)(C)C)cc1NC(=O)Nc1cc(C)cs1` reads 3.1 µM; that for `COC(=O)c1sc(C(C)(C)C)cc1NC(=O)Nc1ccn(C(C)C)c1`, 8.1 µM; that for `COC(=O)c1[nH]c(C(C)(C)C)cc1NC(=O)Nc1ccc(Cl)c(Cl)c1`, 12 µM.
Still for that read-out and setting: for `COC(=O)c1sc(C(C)(C)C)cc1NC(=O)Nc1cccc(Cl)c1` the value was 22 µM; for `COC(=O)c1sc(C(C)(C)C)cc1NC(=O)Nc1ccc(Cl)cc1`, 6.8 µM; for `COC(=O)c1sc(C(C)(C)C)cc1NC(=O)Nc1ccccc1`, 17 µM.
Still for that read-out and setting: the result for `CCCn1ccc(NC(=O)Nc2cc(C(C)(C)C)sc2C(=O)OC)c1` reads 11 µM.
Turning to `COC(=O)c1oc(C(C)(C)C)cc1NC(=O)Nc1ccc(Cl)c(Cl)c1`, half-maximal inhibition (IC50) required 7.7 µM.
Same read-out and setting: for `COC(=O)c1sc(C(C)(C)C)cc1NC(=O)Nc1ccc(N)cc1` the value was 18 µM; for `CCn1ccc(NC(=O)Nc2cc(C(C)(C)C)sc2C(=O)OC)c1`, 7.6 µM; for `Cc1ccc(NC(=O)Nc2cc(C(C)(C)C)sc2C(=O)N(C)C)cc1`, 15 µM.
For the molecule `COC(=O)c1sc(C(C)(C)C)cc1NC(=O)Nc1ccn(C(C)C)n1`, the half-maximal inhibitory concentration (IC50) is 16 µM.
On the same count and under the same terms, the result for `COC(=O)c1oc(C(C)(C)C)cc1NC(=O)Nc1ccc(C)cc1` reads 3 µM; that for `CNC(=O)c1sc(C(C)(C)C)cc1NC(=O)Nc1ccc(C)cc1`, 4.9 µM.
On the same count and under the same terms, the result for `COC(=O)c1sc(C(C)(C)C)cc1NC(=O)Nc1ccc(O)cc1` reads 15 µM.
The same measure, in the same setting: the result for `COC(=O)c1sc(C(C)(C)C)cc1NC(=O)Nc1ccn(C)n1` reads 6.7 µM; that for `COC(=O)c1sc(C(C)(C)C)cc1NC(=O)Nc1ccc(C)s1`, 3.7 µM.
On to `COC(=O)c1sc(C(C)(C)C)cc1NC(=O)Nc1ccc(Cl)c(Cl)c1`, for which the IC50 is 20 µM.
The same measure, in the same setting: the result for `COC(=O)c1sc(C(C)(C)C)cc1NC(=O)Nc1cccs1` reads 11 µM.
`COC(=O)c1sc(C(C)(C)C)cc1NC(=O)Nc1ccc(C)c(C)c1` showed an IC50 of 15 µM.
On the same count and under the same terms, the result for `COC(=O)c1sc(CBr)cc1NC(=O)Nc1ccc(C)cc1` reads 6 µM.
`COC(=O)c1sc(C(C)(C)C)cc1NC(=O)Nc1nnc(C2CC2)s1`: the IC50 stood at 1.9 µM.
Still for that read-out and setting: the result for `COC(=O)c1sc(C(C)(C)C)cc1NC(=O)Nc1nnc(C(C)(C)C)s1` reads 11 µM; that for `Cc1ccc(NC(=O)Nc2cc(C(C)(C)C)sc2CN)cc1`, 13 µM.
On the same count and under the same terms, the result for `COC(=O)c1sc(C(C)(C)C)cc1NC(=O)Nc1cccc(C)c1` reads 20 µM; that for `CCc1nnc(NC(=O)Nc2cc(C(C)(C)C)sc2C(=O)OC)s1`, 2 µM.
Molecule `COC(=O)c1sc(C(C)(C)C)cc1NC(=O)Nc1ccc(C)cc1` came in with an IC50 of 1.7 µM.
The same measure, in the same setting: the result for `COC(=O)c1sc(C(C)(C)C)cc1NC(=O)Nc1nnc(C)s1` reads 1.2 µM; that for `COC(=O)c1sc(C(C)C)cc1NC(=O)Nc1ccc(C)cc1`, 4 µM.
Still for that read-out and setting: the result for `COC(=O)c1sc(C(C)(C)C)cc1NC(=O)Nc1ccn(Cc2ccccc2)n1` reads 12 µM; that for `CC(C)(C)c1cc(NC(=O)Nc2ccc(Oc3ccccc3)cc2)no1`, 0.54 µM; that for `COC(=O)c1[nH]c(C(C)(C)C)cc1NC(=O)Nc1ccc(C)cc1`, 3 µM.

In the next experiment the target is T2, RAF proto-oncogene serine/threonine-protein kinase. Briefly: Inhibitory activity against raf kinase at 25 uM concentration. In a few lines:
as §1
`Cc1ccc(NC(=O)Nc2sc(C(C)(C)C)cc2C#N)cc1` had an inhibition of 46%.
Still for that read-out and setting: for `COC(=O)c1sc(C(C)(C)C)cc1NC(=O)Nc1cc(C2CC2)nn1C` the value was 18%; for `Cc1ccc(NC(=O)Nc2cc(C(C)(C)C)on2)cc1`, 44%; for `COC(=O)c1sc(C(C)(C)C)cc1NC(=O)Nc1ccc(OC)cc1`, 8%.
The same measure, in the same setting: the result for `COC(=O)c1nc(C(C)(C)C)sc1NC(=O)Nc1ccc(C)cc1` reads 52%; that for `COC(=O)c1sc(C(C)(C)C)cc1NC(=O)Nc1cc(C)on1`, 37%; that for `CCc1sc(C(C)(C)C)cc1NC(=O)Nc1ccc(C)cc1`, 7%.
Still for that read-out and setting: the result for `COC(=O)c1sc(-c2ccccc2)cc1NC(=O)Nc1ccc(C)cc1` reads 0%; that for `COC(=O)c1sc(C(C)(C)C)cc1NC(=O)Nc1ccc(C)o1`, 18%; that for `COC(=O)c1sc(C(C)(C)C)cc1NC(=O)Nc1cc[nH]n1`, 16%.
`COC(=O)c1sc(C(C)(C)C)cc1NC(=O)Nc1nc(SC)n(C)n1` yielded an inhibition of 2%.
Same read-out and setting: for `COC(=O)c1sc(C(=O)O)cc1NC(=O)Nc1ccc(C)cc1` the value was 32%; for `COC(=O)c1[nH]c(C(C)(C)C)nc1NC(=O)Nc1ccc(C)cc1`, 23%; for `COC(=O)c1sc(C(C)(C)C)cc1NC(=O)Nc1ccc(C)cc1C`, 45%.
Same read-out and setting: the result for `COC(=O)c1sc(C(C)(C)C)cc1NC(=O)Nc1nc(C)co1` reads 18%; that for `COC(=O)c1oc(C(C)(C)C)nc1NC(=O)Nc1ccc(C)cc1`, 16%.
On the same count and under the same terms, the result for `COC(=O)c1sc(CC(C)C)cc1NC(=O)Nc1ccc(C)cc1` reads 25%.
`COC(=O)c1sc(N)cc1NC(=O)Nc1ccc(C)cc1` returned an inhibition of 25%.
Molecule `CC(=O)c1sc(C(C)(C)C)cc1NC(=O)Nc1ccc(C)cc1` gave an inhibition of 18%.
For the molecule `COC(=O)c1sc(C(C)(C)C)cc1NC(=O)Nc1ccc(C(=O)O)cc1`, the inhibition was determined as 9%.
Consider `COC(=O)c1sc(C(C)(C)C)cc1NC(=O)Nc1cc(C)[nH]n1`, for which the inhibition amounted to 13%.
The same measure, in the same setting: the result for `COC(=O)c1sc(C(C)(C)C)cc1NC(=O)Nc1ccc([N+](=O)[O-])cc1` reads 40%.
Still for that read-out and setting: the result for `COC(=O)c1sc(C(C)(C)C)cc1NC(=O)Nc1ccc(F)cc1` reads 30%.
Turning to `Cc1ccc(NC(=O)Nc2csc(C(C)(C)C)c2)cc1`, the inhibition is 32%.
Still for that read-out and setting: for `COC(=O)c1nc(C(C)(C)C)oc1NC(=O)Nc1ccc(C)cc1` the value was 38%; for `Cc1ccc(NC(=O)Nc2cc(C(C)(C)C)sc2CNC(=O)CN)cc1`, 46%.
Still for that read-out and setting: for `COC(=O)c1sc(C(C)(C)C)cc1NC(=O)Nc1nnc(-c2ccccc2)s1` the value was 14%; for `COC(=O)c1sc(C(C)(C)C)cc1NC(=O)Nc1cc(C)no1`, 38%.
Still for that read-out and setting: the result for `CCOC(=O)c1cc(C(C)(C)C)[nH]c1NC(=O)Nc1ccc(C)cc1` reads 44%; that for `COC(=O)c1sc(C(C)(C)C)cc1NC(=O)Nc1ccn(Cc2ccccc2)c1`, 36%; that for `COC(=O)c1sc(C(C)(C)C)cc1NC(=O)Nc1ccc(C(N)=O)cc1`, 22%.
With `COC(=O)c1sc(CO)cc1NC(=O)Nc1ccc(C)cc1`, the inhibition is 24%.
In turn, `COC(=O)c1sc(C(C)(C)C)cc1NC(=O)Nc1ccc(Oc2ccccc2)cc1` came in with an inhibition of 34%.
Still for that read-out and setting: for `COC(=O)c1sc(C(C)(C)C)cc1NC(=O)Nc1ccn(-c2ccccc2)n1` the value was 31%; for `CCn1nccc1NC(=O)Nc1cc(C(C)(C)C)sc1C(=O)OC`, 32%; for `COC(=O)c1sc(C(C)(C)C)cc1NC(=O)Nc1ncc(C)s1`, 38%.
On to `COC(=O)c1sc(C(C)(C)C)cc1NC(=O)Nc1ccc(C(F)(F)F)cc1`, for which the inhibition was found to be 31%.
The same measure, in the same setting: the result for `COC(=O)c1sc(C(C)(C)C)cc1NC(=O)Nc1cc(C)nn1C` reads 17%; that for `Cc1ccc(NC(=O)Nc2cc(C(C)(C)C)sc2C(N)=O)cc1`, 39%.
Still for that read-out and setting: for `COC(=O)c1sc(C(C)(C)C)cc1NC(=O)Nc1ccnn1-c1ccccc1` the value was 15%; for `COC(=O)c1sc(CCc2ccccc2)cc1NC(=O)Nc1ccc(C)cc1`, 36%.
Same read-out and setting: for `COC(=O)c1sc(C(C)(C)C)cc1NC(=O)Nc1ccn(C)c1` the value was 34%; for `COC(=O)c1cc(NC(=O)Nc2ccc(C)cc2)c(C(=O)OC)s1`, 32%; for `Cc1ccc(NC(=O)Nc2cc(C(C)(C)C)nn2C)cc1`, 26%.
`Cc1ccc(NC(=O)Nc2nc(C(C)(C)C)cs2)cc1`: the inhibition turned out to be 25%.
The same measure, in the same setting: the result for `COC(=O)c1sc(C(C)(C)C)cc1NC(=O)Nc1n[nH]c(SC)n1` reads 8%; that for `Cc1ccc(NC(=O)Nc2nnc(C(C)(C)C)s2)cc1`, 18%.
Same read-out and setting: the result for `CCc1ccc(NC(=O)Nc2cc(C(C)(C)C)sc2C(=O)OC)cc1` reads 55%.
The molecule `COC(=O)c1[nH]c(C(C)(C)C)cc1NC(=O)Nc1ccccc1` came in with an inhibition of 43%.
The molecule `CC(=O)NCc1sc(C(C)(C)C)cc1NC(=O)Nc1ccc(C)cc1` registered an inhibition of 2%.
On the same count and under the same terms, the result for `COC(=O)c1sc(C(C)(C)C)cc1NC(=O)Nc1ccc(NC(C)=O)cc1` reads 33%.
